# From ChEMBL document CHEMBL2417383, “Assay platform for clinically relevant metallo-β-lactamases” (J Med Chem, 2013)
# Experiments:
# [1] = Inhibition of recombinant SPM-1 (unknown origin) expressed in Escherichia coli BL21 (DE3) cells using FC4 as substrate assessed as residual activity at 1 mM preincubated for 10 mins prior to substrate addition by fluorescence-based assay relative to control
# In short: (§1)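 Mature SPM-1, E. coli codon-optimized, with N-terminal His6 tag cleavable by 3C protease, was expressed from pOPINF in E. coli BL21(DE3) pLysS in 2TY and purified to >95%. […] Fluorescence was read at λex 380/λem 460 nm and residual activity calculated.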
# [2] = Chemical stability of the compound in buffer assessed as compound hydrolysis after 8 hrs; type: physicochemical
# In short: (§2)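 Substrate autohydrolysis was followed in aqueous assay buffer at room temperature over time, up to at least 8 h.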
# [3] = Chemical stability of the compound in aqueous solution; type: physicochemical; conditions: buffer; in short: as §2
# BL21-DE3 [4] = assay: Inhibition of recombinant SPM-1 (unknown origin) expressed in Escherichia coli BL21 (DE3) cells using FC4 as substrate assessed as residual activity at 200 uM preincubated for 10 mins prior to substrate addition by fluorescence-based assay relative to control; in short: as §1
# BL21-DE3 [5] = tested on: BL21-DE3
# BL21-DE3 [6] = tested on: BL21-DE3; remark: listed apart in the source
# BL21-DE3 [7] = tested on: BL21-DE3; remark: listed apart in the source
# BL21-DE3 [8] = tested on: BL21-DE3; remark: listed apart in the source
# BL21-DE3 [9] = tested on: BL21-DE3; remark: listed apart in the source
compound,measurement,setting,value
CC(C)[C@@H](NC(=O)c1nc(Cl)c2ccccc2c1O)C(=O)O,Activity,[1],16%
O=C(O)C[C@@H](NC(=O)c1nc(Cl)c2ccccc2c1O)C(=O)O,Activity,[1],< 5%
O=C(O)CC[C@H](NC(=O)c1nc(Cl)c2ccccc2c1O)C(=O)O,Activity,[1],< 5%
O=C(N[C@H](Cc1c[nH]c2ccccc12)C(=O)O)c1nc(Cl)c2ccccc2c1O,Activity,[1],< 5%
O=C(Cc1ccccc1)N[C@@H]1C(=O)N2C(C(=O)O)=C(COc3ccc4ccc(=O)oc4c3)C[S+]([O-])[C@H]12 (stereo partly specified),Stability,[2],Stable
same,Stability,[3],Stable
CC(C)C[C@H](NC(=O)c1nc(Cl)c2ccccc2c1O)C(=O)O,Activity,[1],< 5%
same,Activity,BL21-DE3 [4],26%
O=C(Cc1cccs1)N[C@@H]1C(=O)N2C(C(=O)O)=C(/C=C/c3ccc([N+](=O)[O-])cc3[N+](=O)[O-])CS[C@H]12,Km,BL21-DE3 [5],8.8 µM
same,kcat,BL21-DE3 [5],25.3 s⁻¹
same,Km,BL21-DE3 [6],7.2 µM
same,kcat,BL21-DE3 [6],226 s⁻¹
same,Km,BL21-DE3 [7],55.7 µM
same,kcat,BL21-DE3 [7],2790 s⁻¹
same,Km,BL21-DE3 [8],16 µM
same,kcat,BL21-DE3 [8],0.7 s⁻¹
same,Km,BL21-DE3 [9],8.1 µM
same,kcat,BL21-DE3 [9],14.9 s⁻¹
CC(C)[C@H](NC(=O)c1nc(Cl)c2ccccc2c1O)C(=O)O,Activity,[1],16%
O=C(Cc1ccccc1)N[C@@H]1C(=O)N2C(C(=O)O)=C(COc3ccc4ccc(=O)oc4c3)CS(=O)(=O)[C@H]12,Stability,[2],Stable
same,Stability,[3],Stable
O=C(O)CC[C@@H](NC(=O)c1nc(Cl)c2ccccc2c1O)C(=O)O,Activity,[1],< 5%
O=C(O)C[C@H](NC(=O)c1nc(Cl)c2ccccc2c1O)C(=O)O,Activity,[1],< 5%
CC(C)C[C@@H](NC(=O)c1nc(Cl)c2ccccc2c1O)C(=O)O,Activity,[1],< 5%
same,Activity,BL21-DE3 [4],32%
O=C(N[C@@H](Cc1c[nH]c2ccccc12)C(=O)O)c1nc(Cl)c2ccccc2c1O,Activity,[1],< 5%
